The target of this assay is G protein-activated inward rectifier potassium channel 4 (Homo sapiens) + G protein-activated inward rectifier potassium channel 1 (Homo sapiens) (UniProt P48544+P48549). The assay can be described thus: GIRK1/4 channel activators, Tl+ flux, dose response, cell-based, HEK-293 hGIRK1/4, thallium flux, FluoZin-2, concentration-response (AID 623975). To be noted: HEK-293 hGIRK1/4, thallium flux FluoZin-2 fluorescence. An outline of the steps:
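System: HEK-293 line stably expressing hGIRK1/4 / Also added: thallium plus EC20 glutamate / Timing: dye loading ~60 min at room temperature, compound 4 min / Technique: thallium-flux fluorescence with FluoZin-2 AM dye, F/F0 traces / Evaluation: Vehicle-corrected slope as % of MPD, logistic potency fit / Repeats: triplicate wells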

Structures are written as SMILES. pEC50: −log10 of the molar value.

Sequence of G protein-activated inward rectifier potassium channel 4 (Homo sapiens) + G protein-activated inward rectifier potassium channel 1 (Homo sapiens) (P48544 whole entry, looked up): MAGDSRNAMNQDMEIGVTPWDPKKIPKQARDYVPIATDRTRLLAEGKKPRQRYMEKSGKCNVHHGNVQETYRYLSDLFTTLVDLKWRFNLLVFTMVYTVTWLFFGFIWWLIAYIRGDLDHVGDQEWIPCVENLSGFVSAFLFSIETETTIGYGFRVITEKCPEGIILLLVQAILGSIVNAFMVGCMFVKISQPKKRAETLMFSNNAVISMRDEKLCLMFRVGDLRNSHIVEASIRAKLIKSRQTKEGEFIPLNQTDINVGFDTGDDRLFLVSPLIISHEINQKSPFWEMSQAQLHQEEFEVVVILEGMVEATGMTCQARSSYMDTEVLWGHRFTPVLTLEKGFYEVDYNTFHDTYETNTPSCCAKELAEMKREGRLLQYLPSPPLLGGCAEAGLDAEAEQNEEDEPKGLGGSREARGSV
Sequence of G protein-activated inward rectifier potassium channel 4 (Homo sapiens) + G protein-activated inward rectifier potassium channel 1 (Homo sapiens) (P48549 whole entry, looked up): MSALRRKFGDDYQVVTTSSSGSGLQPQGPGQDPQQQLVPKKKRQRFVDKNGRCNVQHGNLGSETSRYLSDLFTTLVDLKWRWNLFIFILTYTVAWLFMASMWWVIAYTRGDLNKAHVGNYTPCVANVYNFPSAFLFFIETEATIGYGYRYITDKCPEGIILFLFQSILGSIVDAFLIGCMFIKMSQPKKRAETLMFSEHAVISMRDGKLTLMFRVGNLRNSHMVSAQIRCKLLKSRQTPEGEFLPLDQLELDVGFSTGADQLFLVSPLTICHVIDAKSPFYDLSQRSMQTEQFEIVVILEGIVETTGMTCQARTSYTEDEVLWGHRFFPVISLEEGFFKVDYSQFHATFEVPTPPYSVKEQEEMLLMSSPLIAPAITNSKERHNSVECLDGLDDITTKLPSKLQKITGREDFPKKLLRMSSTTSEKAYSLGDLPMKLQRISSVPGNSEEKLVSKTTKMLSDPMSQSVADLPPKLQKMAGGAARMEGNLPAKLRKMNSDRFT

As a reminder, the pEC50 is −log10 of the EC50, conventionally taken in molar units. Turning to `Cc1cc(NC(=O)Nc2ccc(F)c(F)c2)n(-c2ccccc2)n1`, the pEC50 is 5.95.

For the origin of these results see PubChem BioAssay AID623975 (Vanderbilt High Throughput Screening Facility, 2012).
